Source: PubChem (several laboratories)
The list is not random: actives were taken first. Their share in the collection is about 1.8%.
GalR3 antag – antagonists of human GalR3; O60755; HEK293 GalR3-CNG cAMP membrane potential fluorescence; galR3 body fused to GalR1 C-terminus; inhibition, % at 3 µM; 0.44% of 360,000 active; AID 651719;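 active = inhibition above the screen-wide average plus 3 SD, cut at about 13% in these data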;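 note: forskolin and galanin both at EC90 stimulate the cells; cAMP rise reported by CNG channel membrane potential dye signal; 0% = forskolin plus galanin with DMSO and 100% = forskolin alone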
NR2E3 ag-1 – activates human photoreceptor nuclear receptor NR2E3. GST-NR2E3/biotin-RetCOR TR-FRET, 1536-well. inhibition of corepressor binding, % at 4.78 µM. Q9Y5X4. 0.12% of 320,000 active. AID 2300;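 active = percent inhibition above the cutoff of mean plus 3 SD of all tested compounds, set per screening campaign, cut at about 20% in these data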;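 note: 0% = DMSO wells and 100% = biotin wells as full block of FRET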
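System: GST-tagged NR2E3 plus biotinylated RetCOR corepressor; Amount: 1.35 nM GST-tagged NR2E3 final; Dosing: single nominal compound dose of 4.8 µM; Schedule: 5 h incubation at 4 °C; Technique: TR-FRET with europium anti-GST and streptavidin-D2, 340 nm excitation; Controls: biotin wells as high control, 0.6% DMSO wells as low control.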
NR2E3 ag-2 – activates human NR2E3 receptor. Q9Y5X4. CHO-S Gal4-NCOR/VP16-NR2E3 two-hybrid, luciferase. inhibition of corepressor binding, % at 3.98 µM. 0.35% of 360,000 active;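 active = inhibition above the mean of all tested compounds plus 3 SD, cut at about 70% in these data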;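 note: 0% = DMSO with NR2E3 transfected cells and 100% = cells lacking NR2E3 construct; higher means lower luciferase signal from less NR2E3 corepressor binding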
PG9 Ab binder – binds the HIV-1 gp120 antibody PG9 | 0.43% of 360,000 active | inhibition, % at 6.7 µM | TR-FRET gp120-PG9 antibody binding; in the data active = inhibition above about 8.5%
NR1D1 modulator – modulators of human Rev-erb alpha DNA binding; Rev-erbα–FITC-DNA binding, fluorescence polarization, 90 min; activity, % at 10 µM; 0.79% of 370,000 active; AID 1259318;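 active = activity above about 14%, limit read from the data; passing the limit was not always enough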;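 note: 0% = DMSO wells with 35 nM protein and 100% = DMSO wells with 750 nM protein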
Target sequence (P20393 whole entry, looked up): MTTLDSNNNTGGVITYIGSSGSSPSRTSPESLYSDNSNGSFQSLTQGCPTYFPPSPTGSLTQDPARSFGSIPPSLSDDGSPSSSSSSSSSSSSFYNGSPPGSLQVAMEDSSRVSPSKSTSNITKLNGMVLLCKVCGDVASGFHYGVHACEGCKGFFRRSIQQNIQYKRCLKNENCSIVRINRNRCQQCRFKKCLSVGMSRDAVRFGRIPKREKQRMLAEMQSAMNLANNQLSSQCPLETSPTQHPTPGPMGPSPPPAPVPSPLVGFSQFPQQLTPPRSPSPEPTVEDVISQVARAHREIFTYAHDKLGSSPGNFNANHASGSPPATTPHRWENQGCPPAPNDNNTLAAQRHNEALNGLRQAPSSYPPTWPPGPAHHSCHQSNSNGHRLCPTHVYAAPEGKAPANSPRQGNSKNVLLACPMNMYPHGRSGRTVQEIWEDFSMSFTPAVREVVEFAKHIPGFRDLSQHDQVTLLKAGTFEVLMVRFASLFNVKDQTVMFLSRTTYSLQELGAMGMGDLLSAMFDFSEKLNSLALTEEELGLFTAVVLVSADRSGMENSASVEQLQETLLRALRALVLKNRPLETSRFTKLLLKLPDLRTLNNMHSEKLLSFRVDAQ
PG9 bind confirm – PG9 antibody binding, confirmed | 90% of 1,500 active | TR-FRET PG9 antibody binding, biochemical | inhibition, % at 6.7 µM | AID 651571 | shares compounds with PG9 Ab binder; in the data active = inhibition above about 9%
PGV04 counter – binds control antibody PGV04 in PG9 binder counter-screen; 95% of 1,500 active; TR-FRET PGV04 antibody-gp120 binding, biochemical; shares compounds with PG9 Ab binder; inhibition, % at 6.7 µM; AID 651604; in the data active = inhibition above about 9.5%
PG9 bind DR – small molecules binding HIV-1 gp120 antibody PG9. shares compounds with PG9 Ab binder. AID 651848. TR-FRET PG9 antibody-gp120 binding inhibition. 95 tested, under 10 active. IC50, µM; in the data active = IC50 below about 10 µM
PGV04 DR counter – PGV04 binding, dose response counter-screen | shares compounds with PG9 Ab binder | TR-FRET binding to control antibody PGV04 | IC50, µM | 20% of 95 active | AID 651937
PG126 binding DR – counter-screen for PG9 binders: binding to control antibody PG126. shares compounds with PG9 Ab binder. TR-FRET binding to antibody PG126, counterscreen. IC50, µM. 20% of 95 active. AID 651939
* hit, by the source's call; i = inactive; x = no result given. Cut-off read from the data, not from the text of the source, unless noted: active = IC50 below about 9 µM; inactive = the rest.

SMILES | GalR3 antag | NR2E3 ag-1 | NR2E3 ag-2 | PG9 Ab binder | NR1D1 modulator | PG9 bind confirm | PGV04 counter | others
Cc1cc(=O)n2c(C(=O)Nc3ccc(C(=O)OC(C)C)cc3)c(C(=O)Nc3ccccc3)sc2n1 | -8 | 9 | -18 | 12* | 18 | 22* | 31*
COc1ccc(CCN(Cc2cccs2)S(=O)(=O)c2ccc(F)cc2)cc1OC | x | x | x | x | -2 | x | x
Cc1sc2nc(SCC(=O)Nc3ccccc3F)[nH]c(=O)c2c1C | -4 | -2 | -27 | 8.7* | 11 | 21* | 34*
CCOC(=O)c1c(N)sc(=S)c2c1CCC2 | -1 | 6 | 7 | 9.5* | -6 | 6 | 10*
COC(=O)[C@]12C[C@H](CC(=O)NCc3ccccc3)C(=O)N(CCc3ccc(OC)c(OC)c3)C1=C[C@H](C(C)C)O[C@@H]2C1CC1 | x | x | x | x | 1 | x | x
CC(C)NC(=O)CCn1nnc(-c2cccs2)n1 | x | x | x | x | 7 | x | x
Cc1c(NC(=O)C2CCCN(S(=O)(=O)c3ccc(F)cc3)C2)c(=O)n(-c2ccccc2)n1C (centres undefined) | x | x | x | x | 5 | x | x
COc1ccc(C(=O)Nc2ccccc2C(=O)N(Cc2ccco2)C(C(N)=O)C(C)C)cc1 (centres undefined) | -4 | 1 | -14 | 9.9* | 24 | 19* | 16* | PG9 bind DR=>67;PGV04 DR counter=i;PG126 binding DR=>67
CCOC(=O)C(C)Sc1nc2c(c(=O)[nH]c(=O)n2C)n1CCc1ccccc1 (centres undefined) | -2 | 1 | -11 | -3 | 0 | x | x
CCOc1ccc(-c2nc(-c3ccncc3)no2)cc1OCC | -7 | 2 | -28 | 0 | 11 | x | x
Cc1cc(NC(=O)CSc2nc(-c3cccs3)cc(C(F)(F)F)n2)no1 | -7 | 0 | -25 | 24* | 10 | 34* | 43*
CCOC(=O)Cn1c(=NC(=O)CSC(C)=O)sc2cc(F)ccc21 | x | 8 | -20 | 40* | 2 | 69* | 80*
CCCCOc1ccc(C2C(C(=O)c3ccc(C)o3)=C(O)C(=O)N2CC2CCCO2)cc1 (centres undefined) | 3 | 8 | -1 | 26* | 3 | 25* | 30*
CCc1ccc(OCC(=O)OCC(=O)c2ccc3c(c2)NC(=O)CO3)cc1 | -3 | 3 | -15 | 15* | 16 | 24* | 33*
O=C(CSc1nc2ccccc2nc1N1CCCC1)N1CCN(C(c2ccccc2)c2ccccc2)CC1 | x | x | x | x | -8 | x | x
O=C(/C=C/Nc1ccccc1)C(F)(F)F | 7 | -1 | -7 | 9.3* | 3 | 4 | 7
Brc1ccc(Br)c2cnccc12 | -4 | x | -41 | 13* | 18 | 26* | 35*
Cc1sc2nc(-c3cccnc3)[nH]c(=O)c2c1-c1ccccc1 | 2 | 6 | -6 | 0 | -3 | x | x
Cc1nc(SCCC(=O)O)c2ccccc2n1 | -9 | 8 | 10 | 22* | x | 19* | 24*
C#CCNC(=O)C[C@H]1C[C@@]2(C(=O)OC)C(=C[C@H](COCc3ccccc3)O[C@@H]2C)N(CCc2ccc(OC)c(OC)c2)C1=O | x | x | x | x | 4 | x | x
CCCCNC(=O)NCC1CCN(Cc2ccc(OC)cc2)CC1 | x | x | x | x | -1 | x | x
CC(=O)c1nn(-c2cccc(Br)c2)cc1C(=O)c1ccccc1 | -3 | 2 | -8 | 13* | 0 | 20* | 25*
Cc1nn(C)c(C)c1NC(=O)CSc1nc(C2CC2)nc2c1cnn2-c1ccccc1 | -3 | 2 | 6 | 13* | 2 | 43* | 74*
O=C(Nc1nccs1)c1cc2sccc2n1Cc1ccc(F)cc1 | -7 | 10 | -3 | 9.4* | 16 | 15* | 19*
O=C(NC(=S)Nc1cccc(NC(=S)NC(=O)c2ccccc2)c1)c1ccccc1 | 0 | x | -46 | 12* | -6 | 8 | 14*
SMILES | GalR3 antag | NR2E3 ag-1 | NR2E3 ag-2 | PG9 Ab binder | NR1D1 modulator | PG9 bind confirm | PGV04 counter | others
COc1ccc2c(c1)CCC1(C)CC(=O)C(Br)=C21 (centres undefined) | -5 | x | -17 | 14* | 11 | 24* | 47*
Nc1[nH]c(C(=O)c2ccccc2)c(-c2ccc(Br)cc2)c1C(=O)N1CCN(CCO)CC1 | x | x | x | x | -7 | x | x
Cc1ccc(-n2nc3c(c2NC(=O)c2ccccc2Br)CS(=O)C3)cc1 (centres undefined) | 0 | 2 | -9 | 8.8* | -2 | 8 | 15*
O=C(CCc1ccccc1)N[C@H]1[C@H](OC(=O)c2cccnc2)CCC[C@@]12C(=O)N(Cc1ccccc1)c1ccccc12 | x | x | x | x | -2 | x | x
O=C(C1CC1)N1CCc2cc(Br)cc(S(=O)(=O)NCC3COc4ccccc4O3)c21 (centres undefined) | -4 | 0 | -20 | -1 | 1 | x | x
CCCOc1ccc(C(CC(=O)O)NC(=O)c2sc3ccccc3c2Cl)cc1 (centres undefined) | 2 | 6 | 7 | 11* | -1 | 15* | 21*
COc1ccc(CC2(CO)CCN(Cc3ccc(NC(C)=O)cc3)CC2)cc1 | -5 | 2 | 11 | -2 | -2 | x | x
COc1ccc(Br)cc1-c1nc(CCl)cs1 | -9 | 13 | 1 | 10* | 6 | 16* | 20*
COc1ccc2c(c1)c(=O)oc1cc(OCC(=O)NC3CCCCC3)ccc12 | 9 | 2 | 7 | 4 | -9 | x | x
CC(C)(C)c1ccc(-n2ncc3c2CCCC3NC(=O)c2csnn2)cc1 (centres undefined) | -3 | 4 | -42 | -1 | -2 | x | x
O=C1COc2ccc(C(=O)COC(=O)CCSc3ccc(Cl)cc3)cc2N1 | -6 | 3 | -16 | 13* | 17 | 30* | 44*
CCOC(=O)c1sc2nc(C)c3c(c2c1N)CC(C)(C)OC3 | -2 | 2 | -23 | 4 | 2 | x | x
COc1ccc(C(=O)NCCN(C)C)c2nc3ccccc3cc12 | -4 | x | -15 | 23* | 8 | 20* | 18* | PG9 bind DR=>67;PGV04 DR counter=>67;PG126 binding DR=>67
COCCN(CCOC)S(=O)(=O)c1ccc(C(=O)Nc2nc(-c3ccncc3)cs2)cc1 | -10 | 7 | 22 | 16* | 8 | 16* | 21*
Cc1cccc(CNC(=O)NC2CCCCN(Cc3cccc(Cl)c3)C2=O)c1 (centres undefined) | x | x | x | x | 2 | x | x
Cc1ccc(Sc2c(O)c3ccccc3n(C)c2=O)cc1 | -6 | x | 0 | 14* | 2 | 17* | 24*
